Measurements from ChEMBL document CHEMBL1123657, “Anthrapyrazole anticancer agents. Synthesis and structure-activity relationships against murine leukemias” (J Med Chem, 1987).

Legend:
L1210 [1] = assay: Compound was tested in vitro against murine L1210 leukemia;IA means inactive; type: functional, cell-based, Mus musculus
P388 [2] = assay: Optimal dose per injection in mg/kg required to inhibit growth of P388 leukemia cells in mice; type: functional, Mus musculus
Outline: (§1)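 P388 leukemia implanted ip in mice; drug given ip on days 1 and 5 (ip/ip; D1,5), dosed in mg/kg per injection. Read-out is treated/control (T/C, %) with cures counted, reported at the optimal dose.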

P388 [3] = assay: Inhibition of P388 leukemia cells in mice, measured as percent treated to the control values with the number of 30 day survivors; type: functional, Mus musculus; outline: as §1
P388 [4] = assay: Activity against P388 leukemia cells in mice, by intraperitoneal dosing and net log tumor cell kill was reported; type: functional, Mus musculus
L1210 [5] = assay: Compound was tested in vitro against murine L1210 leukemia; IA is inactive.; type: functional, cell-based, Mus musculus
L1210 [6] = assay: Tested in vitro against murine L1210 leukemia.; type: functional, cell-based; details: Mus musculus
P388 [7] = assay: Tested for activity against P388 leukemia cells in mice, by intraperitoneal dosing and percent treated to the control values with the number of 30 day survivors i; type: functional, Mus musculus
Outline: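 P388 leukemia implanted intraperitoneally in mice. Compound given ip on days 1 and 5, as mg/kg per injection across a dose series. Read-out is median survival of treated mice as a percentage of untreated controls (T/C %), taken at the optimal dose, with cures noted.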

B16 [8] = assay: Tested for activity against murine B-16 melanoma in mice and percent treated to the control values with the number of 60 day survivors; type: functional, Mus musculus
Outline: (§2)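 Murine B-16 melanoma in vivo: tumor implanted ip, compound given ip on days 1–9 (ip/ip; D1–9), dosed as mg/kg per injection. Activity expressed as T/C (%) plus number of cures, taken at the optimal dose.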

B16 [9] = assay: Optimal dose per injection in mg/kg required to inhibit growth of murine B-16 melanoma in vivo; type: functional, Mus musculus; outline: as §2

SMILES	IC50 (L1210 [1])	Dose (P388 [2]) [mg/kg]	T/C (P388 [3]) [%]	Activity (P388 [4])	IC50 (L1210 [5])	IC50 (L1210 [6]) [nM]	T/C (P388 [7]) [%]	T/C (B16 [8]) [%]	Optimal dose (B16 [9]) [mg/kg]
CCCCCCNc1ccc2c3c(nn2CCO)-c2ccccc2C(=O)c13	Not Active	100	98	-1.6	–	–	–	–	–
CCN(CC)CCNc1cccc2c1C(=O)c1cccc3c1c-2nn3C.Cl	–	–	–	–	Not Active	–	–	–	–
CCN(CC)CCn1nc2c3c(cccc31)C(=O)c1c(NCCNCCO)cccc1-2.Cl	–	12.5	–	-1.3	–	230	117	–	–
CCN(CC)CCn1nc2c3c(c(NCCN)ccc31)C(=O)c1ccccc1-2.Cl	–	25	–	-1.5	–	46	104	–	–
CN(C)CCn1nc2c3c(c(NCCNCCO)ccc31)C(=O)c1c(O)ccc(O)c1-2.Cl	–	12.5	242	6.5	–	120	–	183	3
COc1cccc2c1C(=O)c1c(O)c3c(c(O)c1C2=O)C[C@@](O)(C(=O)CO)C[C@@H]3O[C@H]1C[C@H](N)[C@H](O)[C@H](C)O1 [DOXORUBICIN]	–	8	225	5.6	–	69	–	434	1
O=C1c2c(O)ccc(O)c2C(=O)c2c(NCCNCCO)ccc(NCCNCCO)c21 [MITOXANTRONE]	–	3	267	>6.8	–	1.6	–	265	0.6
